In data set [1] the test system is LS174T. Briefly: Antiproliferative activity against human LS174T cells assessed as inhibition of cell proliferation at 1 uM after 4 days by Vi-Cell cell viability analyzer based method relative to control. Type of data set: functional. As to conditions: 96 h. The procedure, abridged:
(§1)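 Cells (colon LS174T, HT-29, Caco2; lung epithelial BEAS-2B; fibroblast HEL 299) were kept in RPMI or DMEM with 5% or 10% FBS plus 1% penicillin/streptomycin. 3 × 10^4 cells per well were exposed to DMSO or compound. After 4 days, cell number and viability were counted on a Vi-Cell analyzer. Results are given as percent inhibition of proliferation at the stated concentration.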

Data set [2] relates to LS174T. Briefly: Antiproliferative activity against human LS174T cells assessed as inhibition of cell proliferation at 10 uM after 4 days by Vi-Cell cell viability analyzer based method relative to control. Type of data set: functional. As to conditions: 96 h. The procedure, abridged: as §1
Data set [3] concerns LS174T. Briefly: Antiproliferative activity against human LS174T cells assessed as inhibition of cell proliferation at 100 nM after 4 days by Vi-Cell cell viability analyzer based method relative to control. As to conditions: 96 h. It counts as functional. The procedure, abridged: as §1
Data set [4] relates to LS174T. Briefly: Antiproliferative activity against human LS174T cells assessed as inhibition of cell proliferation at 30 nM after 4 days by Vi-Cell cell viability analyzer based method relative to control. It counts as functional. As to conditions: 96 h. The procedure, abridged: as §1
The nature of data set [5]: Cytotoxicity against human HEL299 cells assessed as inhibition of cell proliferation at 10 uM after 4 days by Vi-Cell cell viability analyzer based method relative to control. Set-up: species or system HEL 299. The procedure, abridged: as §1
Data set [6] addresses G1/S-specific cyclin-D1 (Homo sapiens) (UniProt P24385). Briefly: Inhibition of cyclin D1 in human LS174T cells assessed as reduction in protein level at 300 nM by Western blot analysis. Type of data set: cell-based. The procedure, abridged:
(§2)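 LS174T cells were treated at 300 nM. Lysates were western blotted with antibodies to cyclin D1 and p21Wif1/Cip1, using β-tubulin as the loading control.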
For orientation: A western blot detects proteins with antibodies after separation by electrophoresis.

Data set [7] has as its system HT-29. Briefly: Antiproliferative activity against human HT-29 cells assessed as inhibition of cell proliferation at 1 uM after 4 days by Vi-Cell cell viability analyzer based method relative to control. As to conditions: HT-29, 96 h. Type of data set: functional. The procedure, abridged: as §1
A short description of data set [8]: Cytotoxicity against human BEAS2B cells assessed as inhibition of cell proliferation at 10 uM after 4 days by Vi-Cell cell viability analyzer based method relative to control. Also on record: species or system BEAS-2B. The procedure, abridged:
as §1

Data set [9] in a line: Cytotoxicity against human HEL299 cells assessed as inhibition of cell proliferation at 1 uM after 4 days by Vi-Cell cell viability analyzer based method relative to control. Also on record: species or system HEL 299. The procedure, abridged:
as §1

Data set [10] relates to Caco-2. Briefly: Antiproliferative activity against human Caco2 cells assessed as inhibition of cell proliferation at 1 uM after 4 days by Vi-Cell cell viability analyzer based method relative to control. It counts as functional. As to conditions: Caco-2, 96 h. The procedure, abridged: as §1
Data set [11] has as its system LS174T. Briefly: Antiproliferative activity against human LS174T cells assessed as inhibition of cell proliferation after 4 days by Vi-Cell cell viability analyzer based method. As to conditions: 96 h. Type of data set: functional. The procedure, abridged: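 LS174T cells in RPMI or DMEM with 5% or 10% FBS plus 1% penicillin/streptomycin were seeded at 3 × 10^4 cells per well. They were treated with DMSO or a range of compound concentrations, and cell number and viability were counted on a Vi-Cell analyzer after 4 days. IC50 was fitted from the dose-response curve.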

Data set [12] has as its target G1/S-specific cyclin-D1 (Homo sapiens) (UniProt P24385). Briefly: Inhibition of cyclin D1 in human LS174T cells assessed as induction of p21 waf1/cip1 expression at 300 nM by Western blot analysis. Type of data set: cell-based. The procedure, abridged:
as §2

Data set [13] can be described thus: Cytotoxicity against human BEAS2B cells assessed as inhibition of cell proliferation at 1 uM after 4 days by Vi-Cell cell viability analyzer based method relative to control. Also on record: species or system BEAS-2B. The procedure, abridged:
as §1

The source made the active and inactive calls. The rule behind the calls is not given here.

One may read the inhibition as the drop in the measured response relative to a control, in per cent. By IC50 is commonly meant the concentration that inhibits the measured activity by half.

Chain of G1/S-specific cyclin-D1 (Homo sapiens) (P24385 whole entry): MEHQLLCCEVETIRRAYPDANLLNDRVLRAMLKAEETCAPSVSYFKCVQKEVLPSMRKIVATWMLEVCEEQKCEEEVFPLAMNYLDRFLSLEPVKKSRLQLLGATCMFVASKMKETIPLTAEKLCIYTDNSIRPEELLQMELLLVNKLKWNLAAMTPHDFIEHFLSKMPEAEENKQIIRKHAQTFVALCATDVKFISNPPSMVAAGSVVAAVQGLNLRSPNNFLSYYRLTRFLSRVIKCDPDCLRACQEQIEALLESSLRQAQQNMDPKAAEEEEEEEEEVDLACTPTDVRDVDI

With `Cn1ncc2cc(C#Cc3c(F)cccc3F)ccc21`, in data set [1], the inhibition at 1 µM was found to be 58.4%. Moreover, in [2], the inhibition at 10 µM turned out to be 94.6%. In data set [3], the inhibition at 0.1 µM came out at 0%.
For `Fc1cccc(F)c1C#Cc1ccc2cccnc2c1`, in that order: 90.7%, 99.4% and 2.9%.
In the case of `Fc1cccc(F)c1C#Cc1cccc2ncccc12`, in data set [1], the inhibition at 1 µM came to 43.1%. Moreover, the inhibition at 10 µM in [2] was 94.7%.
For the compound `CN(C)c1ncc(C#Cc2c(F)cccc2F)c2ncccc12`, in data set [1], the inhibition at 1 µM was 87.9%. In addition, in [2], the inhibition at 10 µM stood at 85.2%. For the same compound, the inhibition at 0.1 µM in data set [3] came out at 59.5%.
In the case of `Fc1cccc(F)c1C#Cc1cncc2ccccc12`, the inhibition at 1 µM in data set [1] amounted to 16.5%. In addition, the inhibition at 10 µM in data set [2] was found to be 87.9%.
On to `Nc1ccnc2ccc(C#Cc3c(F)cccc3F)cc12`, for which, in [1], the inhibition at 1 µM is 66.2%. In data set [2], the inhibition at 10 µM was 93.9%. In addition, the inhibition at 0.1 µM in data set [3] amounted to 0%.
For the compound `Fc1cccc(F)c1C#Cc1ccc2cnccc2c1`, the inhibition at 1 µM in [1] was found to be 11.6%. Moreover, the inhibition at 10 µM in [2] was found to be 82.4%.
The corresponding values for `Fc1cccc(F)c1C#Cc1nccc2ccccc12` are 35.4% and 96.7%.
`Cn1ccc2cc(C#Cc3c(F)cccc3F)ccc21`: in data set [1], the inhibition at 1 µM is 77.7%. Besides, the inhibition at 10 µM in data set [2] stood at 95.2%. In data set [3], the inhibition at 0.1 µM is 3%.
Consider `Fc1cccc(F)c1C#Cc1ccnc2ccccc12`, for which, in [1], the inhibition at 1 µM is 15.4%. Further, the inhibition at 10 µM in data set [2] was 59%.
For `Cc1ccc(C)n1-c1ccc(C#Cc2c(F)cccc2F)cc1`, in that order: 20.9% and 78.8%.
For `Fc1cccc(F)c1C#Cc1ccc2nccc(Cl)c2c1`, in that order: 43.8% and 89.7%.
Regarding `Fc1cccc(F)c1C#Cc1ccc2ncccc2c1`, the inhibition at 1 µM in data set [1] is 11%. The inhibition at 10 µM in data set [2] turned out to be 80.1%.
As for `Fc1cccc(F)c1C#Cc1cccc2[nH]ncc12`, the inhibition at 1 µM in data set [1] was 19.8%. Also, the inhibition at 10 µM in data set [2] was 96.2%.
Turning to `Nc1ccc2ncc(C#Cc3c(F)cccc3F)cc2c1`, the inhibition at 10 µM in data set [2] was 9.2%.
For `Fc1cccc(F)c1C#Cc1ccc2cn[nH]c2c1`, in [1], the inhibition at 1 µM worked out at 81.5%. Besides, the inhibition at 10 µM in data set [2] was determined as 97%.
As for `Nc1ncc(C#Cc2c(F)cccc2F)c2ccccc12`, the inhibition at 1 µM in data set [1] is 86.2%. In addition, the inhibition at 10 µM in data set [2] stood at 93.1%. Also, in data set [3], the inhibition at 0.1 µM turned out to be 35.5%.
On to `CN(C)c1ncc(C#Cc2c(F)cccc2F)c2ccccc12`, for which the inhibition at 0.03 µM in [4] came out at 86%. Moreover, the inhibition at 96 h, 10 µM turned out to be 11.7% in [5] and 16.2% in [8]. For the same compound, the inhibition entry in data set [6] and in data set [12] was “Active” throughout. For the same compound, the inhibition at 1 µM came to 35.9% in [7], 99.5% in [1] and 54.5% in data set [10]. In addition, the inhibition at 96 h, 1 µM worked out at 13.9% in [9] and 1.5% in data set [13]. The IC50 in data set [11] turned out to be 11.8 nM. Also, the inhibition at 10 µM in data set [2] worked out at 97.6%. Also, the inhibition at 0.1 µM in data set [3] came out at 81.7%.
Consider `Fc1cccc(F)c1C#Cc1cnc2ccccc2c1Cl`, for which the inhibition at 1 µM in data set [1] worked out at 51.5%. Also, the inhibition at 10 µM in data set [2] was determined as 80.4%. Moreover, the inhibition at 0.1 µM in data set [3] was 0%.
Take `Fc1cccc(F)c1C#Cc1ccc(N2CCOCC2)cc1`: the inhibition at 1 µM in data set [1] is 13%. Besides, in data set [2], the inhibition at 10 µM was determined as 32.1%.
Regarding `Fc1ccc2ccnc(C#Cc3c(F)cccc3F)c2c1`, the inhibition at 1 µM in [1] was 71.1%. For the same compound, in [2], the inhibition at 10 µM was found to be 96.2%. Moreover, in data set [3], the inhibition at 0.1 µM was found to be 0%.
The corresponding values for `Fc1cccc(F)c1C#Cc1cnc2ccccc2c1` are 41.7%, 90.4% and 0%.
`Nc1ccnc2cc(C#Cc3c(F)cccc3F)ccc12`: the inhibition at 1 µM in data set [1] was 23.6%. Also, the inhibition at 10 µM in data set [2] came out at 97.7%.
Take `Fc1ccc2cc(C#Cc3c(F)cccc3F)cnc2c1`: in data set [1], the inhibition at 1 µM was 69.4%. For the same compound, the inhibition at 10 µM in [2] stood at 95.1%. Also, in data set [3], the inhibition at 0.1 µM is 14.8%.

The values above are taken from ChEMBL document CHEMBL4261567, “Phenylethynyl-substituted Heterocycles Inhibit Cyclin D1 and Induce the Expression of Cyclin-dependent Kinase Inhibitor p21Wif1/Cip1 in Colorectal Cancer Cells” (Medchemcomm, 2018).
